Measured values gathered from unrelated publications.
Observed: enzyme activity
Action: inhibitor
LCK: Tyrosine-protein kinase Lck (LCK, Homo sapiens, UniProt P06239)
LCK phosphorylated: Tyrosine-protein kinase Lck, phosphorylated (LCK, Homo sapiens, UniProt P06239)

CCN(CC)CCNC(=O)c1c(C)[nH]c(/C=C2\C(=O)Nc3ccc(Cl)cc32)c1C  remaining activity (LCK; 0.5 µM): 11.8%
Cc1ccc(NC(=O)c2ccc(C)c(C(F)(F)F)c2)cc1C#Cc1nn(C2CCC(O)CC2)c2ncnc(N)c12 (centres unmarked)  remaining activity (LCK phosphorylated; 10 µM): 0%
Cc1cnc(NC2CCOCC2)nc1-n1cnc(C(=O)NC(CN)c2cc(F)cc(Cl)c2)c1 (centres unmarked)  remaining activity (LCK phosphorylated; radiometric; 1 µM): 109%
COc1cc2ncnc(Nc3cccc(Cl)c3)c2cc1OC  remaining activity (LCK; 0.5 µM): 74.9%
Oc1cccc(-c2nc(N3CCOCC3)c3oc4ncccc4c3n2)c1  remaining activity (LCK; 10 µM): 85%
CC(C)(C)c1nc(-c2cccc(NS(=O)(=O)c3c(F)cccc3F)c2F)c(-c2ccnc(N)n2)s1  remaining activity (LCK; radiometric; 1 µM): 38%
COc1cc(Cl)c(C(=O)N[C@@H](CN[C@H]2CC[C@@H](N)CC2)Cc2ccc(C#N)cc2)cc1-c1ccc(CN[C@H](C)c2ccc(C)cc2)o1  remaining activity (LCK; 1 µM): 75%
CCN(CC)c1ccc(C2=NNC(=O)CC2C)cc1[N+](=O)[O-] (centres unmarked)  remaining activity (LCK phosphorylated; 10 µM): 104%
Nc1nc(Nc2ccccc2)sc1C(=O)c1c(F)cccc1F  remaining activity (LCK; 10 µM): 49%
Nc1ncnc2occ(-c3ccc(NC(=O)Nc4cc(C(F)(F)F)ccc4F)cc3)c12  remaining activity (LCK; 20 µM): 0.1%
O=C1Nc2ccc(Cl)cc2C1=Cc1cc(Cl)c(O)c(Cl)c1  remaining activity (LCK; 0.5 µM): 88.2%
CCCOc1ccc(OC)c(F)c1C(=O)c1ccc(C(=O)N[C@@H]2CNC[C@H]2NC(=O)c2ccc3[nH]ncc3c2)cc1  remaining activity (LCK phosphorylated; 10 µM): 18%
COc1cc2c(N3CCN(C(=O)Nc4ccc(OC(C)C)cc4)CC3)ncnc2cc1OCCCN1CCCCC1  remaining activity (LCK; 0.5 µM): 87.1%
O=C(Nc1cnn(-c2csc(C(=O)NC3COC3)c2)c1)Nc1c(F)cccc1Cl  remaining activity (LCK; 5 µM): 94.2%
COc1cc(Nc2cnc(C#N)c(O[C@H](C)CN(C)C)n2)ncc1-c1cnn(C)c1  remaining activity (LCK; radiometric; 10 µM): 20%
COc1cc(Nc2c(C#N)cnc3cc(OCCCN4CCN(C)CC4)c(OC)cc23)c(Cl)cc1Cl  remaining activity (LCK; 0.5 µM): 1.88%
Cn1c(=O)n(-c2ccc(C(C)(C)C#N)cc2)c2c3cc(-c4cnc5ccccc5c4)ccc3ncc21  remaining activity (LCK; 10 µM): 54%
Nc1nc(NC2CCCCC2)sc1C(=O)c1ccccc1  remaining activity (LCK; 10 µM): 86%
N#CCCc1ccc2c(c1)-c1[nH]c3ccc([N+](=O)[O-])cc3c1CC(=O)N2  remaining activity (LCK; 0.5 µM): 78.2%
Cc1[nH]c(/C=C2\C(=O)Nc3ccc(F)cc32)c(C)c1C(=O)N[C@H]1CCN(C(=O)N(C)C)C1  remaining activity (LCK; 0.1 µM): 87%
